The text below walks through data of ChEMBL document CHEMBL1806459, “Discovery of N-(1-ethylpropyl)-[3-methoxy-5-(2-methoxy-4-trifluoromethoxyphenyl)-6-methyl-pyrazin-2-yl]amine 59 (NGD 98-2): an orally active corticotropin releasing factor-1 (CRF-1) receptor antagonist” (J Med Chem, 2011).

A value given as a limit tells only on which side of the number the result lay.

The nature of series [1]: Half life in rat microsomes. The series is classed as ADME, Microsome. The procedure, abridged: (§1)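 Stability in human or rat liver microsomes; half-life (T1/2, min) of compound turnover reported.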
Series [2] addresses T1, Corticotropin-releasing factor receptor 1 (Homo sapiens, UniProt P34998).
T1 sequence (P34998 whole entry): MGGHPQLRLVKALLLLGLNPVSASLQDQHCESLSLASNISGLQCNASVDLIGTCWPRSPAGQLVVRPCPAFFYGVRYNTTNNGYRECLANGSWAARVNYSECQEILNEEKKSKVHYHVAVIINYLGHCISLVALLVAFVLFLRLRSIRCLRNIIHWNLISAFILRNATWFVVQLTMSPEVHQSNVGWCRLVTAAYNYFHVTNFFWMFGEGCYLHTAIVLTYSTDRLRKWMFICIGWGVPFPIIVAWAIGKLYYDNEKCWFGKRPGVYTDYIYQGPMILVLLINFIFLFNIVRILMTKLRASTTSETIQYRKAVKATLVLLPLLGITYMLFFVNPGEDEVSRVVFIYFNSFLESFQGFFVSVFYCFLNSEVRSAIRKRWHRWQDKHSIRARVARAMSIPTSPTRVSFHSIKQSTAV
The series is described as follows: Displacement of [125I]-sauvagine from human CRF-1 receptor expressed in human IMR-32 cells after 2 hrs by scintillation counting. The series is classed as cell-based. The procedure, abridged:
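Competition binding against 125I-sauvagine on membrane preparations from IMR-32 human neuroblastoma cells, which express CRF-1 endogenously. Modified from a published method.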
In general terms: Loss of bound radioactivity is the signal in a displacement assay; it reports binding, not function.

Series [3] is described as follows: Half life in human microsomes. The series is classed as ADME, Microsome. The method, boiled down:
as §1

The target in series [4] is T1, Corticotropin-releasing factor receptor 1. Put plainly: Antagonist activity at human CRF-1 receptor. The series is classed as functional.

For the compound `CCc1nc(-c2ccc(C)cc2OC)c(CC)nc1NC(CC)CC`, the results for the half-life in series [1] and in series [3] were less than 1 min and 11 min, respectively. Also, the affinity in series [2] corresponds to a Ki of 23.7 nM.

As for `CCC(CC)Nc1nc(C)c(-c2ccc(Cl)cc2Cl)nc1C`, the results for the half-life in series [1] and in series [3] were 3.2 min and 29 min, respectively. The same compound yielded a Ki in series [2] of 27 nM.

`CCc1nc(-c2ccc(Cl)cc2Cl)c(CC)nc1SC(C)CC` (stereo unspecified): the half-life turned out to be 4.1 min in series [1] and 17 min in series [3]. The same compound gave a Ki in series [2] of 401 nM.

In the case of `CCOc1nc(-c2ccc(Cl)cc2Cl)c(CC)nc1NC(CC)CC`, the half-life in series [1] was found to be 74 min; in series [3], 120 min. Moreover, the affinity in series [2] corresponds to a Ki of 151 nM.

Take `CCC(CC)Nc1nc(C)c(-c2ccc(OC(F)F)cc2Cl)nc1OC`: the half-life was 48 min in series [1] and 120 min in series [3]. The same compound showed an inhibition constant Ki in series [2] of 4.6 nM.

As to `CCc1nc(NC(CC)CC)c(OC)nc1-c1ccc(C(F)(F)F)cc1OC`, the results for the half-life in series [1] and in series [3] were 23 min and 73 min, respectively. This compound also had an inhibitory constant (Ki) in series [2] of 4.4 nM.

Take `CCc1nc(-c2ccc(Cl)cc2Cl)c(CC)nc1CC(CC)CC`: the values for the half-life in series [1] and in series [3] were 2.5 min and 13 min, respectively. Besides, the inhibition constant Ki in series [2] worked out at 68 nM.

Consider `CCc1nc(-c2ccc(Cl)cc2Cl)c(CC)nc1NC(C)CN(C)C` (stereo unspecified), for which the half-life was less than 1 min in series [1] and 7 min in series [3]. In series [2], this compound returned a Ki of 489 nM.

Turning to `CCc1nc(-c2ccc(OC(C)C)cc2OC)c(CC)nc1NC(CC)CC`, the half-life in series [1] is less than 1 min; in series [3] it was 11 min. The Ki in series [2] is 4.2 nM.

For `CCc1nc(NC(CC)CC)c(I)nc1-c1ccc(Cl)cc1Cl`, in series [2], the Ki worked out at 12 nM.

Regarding `CCc1nc(-c2cnc(C)cc2N(C)C)c(CC)nc1NC(CC)CC`, the half-life in series [1] was less than 1 min; in series [3], 7 min. For the same compound, the Ki in series [2] was found to be 7.6 nM.

As to `CCc1nc(-c2ccc(OC(F)(F)F)cc2OC)c(OC)nc1NC(CC)CC`, the half-life in series [1] stood at 36 min; in series [3] it was 52 min. The compound further came in with an inhibitory constant (Ki) in series [2] of 6.1 nM.

On to `CCc1cc(OC)ccc1-c1nc(OC)c(NC(CC)CC)nc1CC`, for which the half-life in series [1] and in series [3] was 120 min each time. Also, in series [2], the inhibition constant (Ki) amounted to 1.9 nM.

In series [4], `CCCC(CCC)N1CCn2nc(-c3ccc(Cl)cc3Cl)c3nc(C)cc1c32` showed a Ki of 4 nM.

With `CCc1nc(-c2ccc(OC)cc2OC(F)(F)F)c(CC)nc1NC(CC)CC`, the half-life in series [1] is 4.1 min; in series [3], 16 min. For the same compound, the Ki in series [2] was 4.1 nM.

For the compound `CCc1nc(-c2ccc(OC)cc2Cl)c(OC)nc1NC(CC)CC`, the Ki in series [2] amounted to 1.1 nM. Further, in series [3], the half-life was 120 min.

On to `CCc1nc(-c2ccc(OC)cc2C(F)(F)F)c(CC)nc1NC(CC)CC`, for which the half-life in series [1] worked out at 4.3 min; in series [3], 12 min. The affinity in series [2], expressed as Ki, was 4.4 nM.

`CCc1nc(NC(CC)CC)c(F)nc1-c1ccc(Cl)cc1Cl`: the half-life turned out to be 21 min in series [1] and 73 min in series [3]. Further, in series [2], the affinity corresponds to a Ki of 167 nM.

For `CCc1nc(-c2ccc(OC(F)F)cc2Cl)c(OC)nc1NC(CC)CC`, the half-life stood at 17 min in series [1] and 120 min in series [3]. The compound also returned a Ki in series [2] of 2.5 nM.

Turning to `CCc1nc(NC(CC)CC)cnc1-c1ccc(Cl)cc1Cl`, in series [2], the Ki came out at 545 nM. In addition, in series [3], the half-life stood at 28 min.

As to `CCOc1ccc(-c2nc(OC)c(NC(CC)CC)nc2C)c(Cl)c1`, the half-life in series [1] amounted to 47 min; in series [3], 120 min. Also, the Ki in series [2] turned out to be 5.9 nM.

Take `CCC(CC)Nc1nc(OC)c(-c2ccc(Cl)cc2Cl)nc1C`: the half-life in series [1] amounted to 17 min; in series [3] it was 56 min. Moreover, the Ki in series [2] stood at 14.4 nM.

As for `CCc1nc(-c2ccc(OC)cc2OC)c(CC)nc1NC(CC)CC`, the values for the half-life in series [1] and in series [3] were 2.5 min and 8 min, respectively. In addition, in series [2], affinity was put at a Ki of 7.3 nM.

`CCOc1ccc(-c2nc(CC)c(NC(CC)CC)nc2CC)c(OC)c1` returned an inhibition constant Ki in series [2] of 7.8 nM.

`COCC(COC)Nc1nc(C)nc2c(-c3ccc(Cl)cc3Cl)c(C)nn12` gave a Ki in series [4] of 2 nM.

On to `CCc1nc(-c2ccc(Cl)cc2Cl)c(OC)nc1NC(CC)CC`, for which the half-life in series [1] was found to be 11 min; in series [3], 42 min. Moreover, the affinity in series [2] corresponds to a Ki of 8 nM.

Consider `CCC(CC)Nc1nc(C)c(-c2ccc(Cl)cc2Cl)nc1OC`, for which the inhibition constant (Ki) in series [2] came out at 4.3 nM.

In turn, `CCc1nc(NC(CC)CC)c(OC)nc1-c1ccc(Cl)cc1Cl` yielded a Ki in series [2] of 5.9 nM. In addition, the half-life in series [3] was 35 min.

As for `CCc1nc(N(CCOC)CCOC)c(CC)nc1-c1ccc(Cl)cc1Cl`, the results for the half-life in series [1] and in series [3] were less than 1 min and 2 min, respectively. This compound also yielded a Ki in series [2] of 128 nM.

As for `CCc1nc(N(CC2CC2)CC2CC2)c(CC)nc1-c1ccc(Cl)cc1Cl`, the half-life in series [1] was less than 1 min; in series [3], 8 min. This compound also came in with an inhibition constant (Ki) in series [2] of 26 nM.

Consider `CCc1nc(-c2ccc(OC)cc2O)c(CC)nc1NC(CC)CC`, for which the half-life is 5.9 min in series [1] and 18 min in series [3]. In series [2], this compound displayed a Ki of 1180 nM.

For the compound `CCCN(CC1CC1)c1nc(CC)c(-c2ccc(Cl)cc2Cl)nc1CC`, the half-life worked out at 4.2 min in series [1] and 12 min in series [3]. The compound further yielded a Ki in series [2] of 19.2 nM.

With `CCCCc1nc(-c2ccc(Cl)cc2Cl)c(CC)nc1NC(CC)CC`, the half-life was determined as 4.2 min in series [1] and 22 min in series [3]. This compound returned a Ki in series [2] of 3660 nM.

Regarding `CCCN(CCN(C)C)c1nc(CC)c(-c2ccc(Cl)cc2Cl)nc1CC`, the half-life in series [1] was less than 1 min; in series [3], 5 min. This compound came in with an inhibition constant Ki in series [2] of 1540 nM.

For `CCc1nc(NC(CC)CC)c(OC)nc1-c1ccc(OC(F)F)cc1Cl`, the half-life in series [1] is 47 min; in series [3] it was 120 min. The compound further returned a Ki in series [2] of 1.4 nM.

With `CCc1nc(-c2ccc(Cl)cc2Cl)c(CC)nc1NC(C1CC1)C1CC1`, the half-life in series [1] worked out at 2.5 min; in series [3], 11 min. The compound also registered a Ki in series [2] of 3.7 nM.

Consider `CCc1nc(-c2ccc(Cl)cc2Cl)c(C)nc1NC(CC)CC`, for which the half-life in series [1] is 4.2 min; in series [3] it was 18 min. The compound further gave a Ki in series [2] of 8.6 nM.

With `CCc1nc(-c2cnc(OC)nc2OC)c(CC)nc1NC(CC)CC`, the results for the half-life in series [1] and in series [3] were less than 1 min and 7 min, respectively. Further, the Ki in series [2] was 17.2 nM.

As to `CCc1nc(-c2ccc(Cl)cc2Cl)c(CC)nc1NC(COC)COC`, the half-life in series [1] worked out at 2.5 min; in series [3] it was 9 min. This compound showed a Ki in series [2] of 224 nM.

With `CCc1nc(NC(CC)CC)c(C)nc1-c1ccc(Cl)cc1Cl`, the results for the half-life in series [1] and in series [3] were 11 min and 27 min, respectively. In series [2], affinity was put at a Ki of 54 nM.

Take `CCc1nc(-c2ccc(C(F)(F)F)cc2OC)c(CC)nc1NC(CC)CC`: the Ki in series [2] is 5.6 nM. The compound further had a half-life in series [3] of 11 min.

Consider `CCc1nc(-c2ccc(OC)nc2OC)c(CC)nc1NC(CC)CC`, for which the half-life in series [1] is 2.5 min; in series [3], 9 min. This compound displayed an inhibitory constant (Ki) in series [2] of 11.6 nM.

As for `CCc1nc(NC(CC)CC)c(OC)nc1-c1ccc(OC)cc1C(F)(F)F`, the half-life in series [1] and in series [3] was 120 min throughout. This compound registered a Ki in series [2] of 2.2 nM.

Turning to `CCC(CC)Nc1nc(C)c(-c2ccc(C(F)(F)F)cc2OC)nc1OC`, the half-life in series [1] and in series [3] was 120 min throughout. In series [2], this compound gave an inhibition constant Ki of 1.3 nM.

As to `CCCN(CCC)c1c(C)ncc2c(-c3ccc(Cl)cc3Cl)cccc12`, the Ki in series [4] was determined as 103 nM.

For `CCC(CC)Nc1nc(OC)c(-c2ccc(Cl)cc2Cl)nc1OC`, the half-life in series [1] amounted to 2.5 min; in series [3], 16 min. This compound gave a Ki in series [2] of 8.4 nM.

In the case of `CCc1nc(-c2ccc(Cl)cc2Cl)c(CC)nc1OC(CC)CC`, the results for the half-life in series [1] and in series [3] were 2.5 min and 10 min, respectively. Further, the affinity in series [2], expressed as Ki, was 46 nM.

Take `CCc1nc(NC(CC)CC)c(Cl)nc1-c1ccc(Cl)cc1Cl`: the half-life in series [1] was less than 1 min; in series [3] it was 10 min. The same compound showed an inhibitory constant (Ki) in series [2] of 71 nM.

Turning to `CCc1nc(-c2ccc(OC(F)(F)F)cc2OC)c(CC)nc1NC(CC)CC`, the half-life in series [1] is 2.5 min; in series [3], 13 min. The compound further registered a Ki in series [2] of 7.2 nM.

One may read the half-life as the time needed for the level to fall by half in the phase considered. Usually Ki stands for the equilibrium dissociation constant of an inhibitor or competing ligand from its target.
